Where two headings read alike, the source gives them in different places.
How the values were obtained:
[1] = target: rTbHK1 (recombinant T. brucei hexokinase 1); assay: rTbHK1 enzyme inhibition assay; format: biochemical, Trypanosoma brucei; conditions: read-out: TbHK1 IC50; dose-response
Outline: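 Recombinant TbHK1 was expressed in and isolated from Escherichia coli or yeast. The purified enzyme was tested in triplicate for percent inhibition at 10 μM test compound. IC50 was taken as the concentration giving 50% inhibition of TbHK1 activity.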

BSF T. brucei [2] = assay: Growth inhibition of BSF T. brucei cultures; format: cell-based, Trypanosoma brucei; conditions: for EC50: read-out: BSF EC50, dose-response in triplicate, 384-well format
Outline: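 Bloodstream-form T. brucei cultures were treated in triplicate with test compound at 10 μM, with DMSO vehicle as negative control and a reference inhibitor as positive control on each plate. Percent growth inhibition was calculated against DMSO-treated parasites on the same plate. Compounds giving >50% inhibition at 10 μM went to triplicate dose-response curves, and the EC50 was fitted as the concentration killing 50% of parasites.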

[3] = target: rTbHK1 (recombinant T. brucei hexokinase 1); conditions: read-out: rTbHK1 IC50; initial round of SAR study; cited from earlier work
BSF T. brucei [4] = conditions: cited from earlier work
mammalian hexokinase = conditions: cited from earlier work
human cell lines = conditions: cited from earlier work

## CC(C)(C)c1ccc(C(=O)Nc2cc(Cl)c(Br)cc2C(=O)O)cc1 [Compound 2]
[1]
  IC50: 980 ± 67 nM
BSF T. brucei [2]; 10 μM, triplicate, vs DMSO controls
  %BSF Growth Inhibition (10 μM): 6.9 ± 3.0%
BSF T. brucei [2]
  EC50: > 10000 nM
[3]
  IC50: 980 ± 70 nM
BSF T. brucei [4]
  Trypanocidal activity against whole-cell BSF parasites (result in words): not an effective trypanocide
Mammalian hexokinase
  Impact on a mammalian hexokinase: no impact
Human cell lines
  Toxicity toward human cell lines: no appreciable toxicity

## N=C(N)c1ccc(OCCCCCOc2ccc(C(=N)N)cc2)cc1 [pentamadine]
BSF T. brucei [2]
  EC50: 3 ± 1 nM
